Shown are actives, neighbours in structure and some others; about 2.2% of the full set was active somewhere.
NR2E3 ag-1: activates human photoreceptor nuclear receptor NR2E3; Q9Y5X4; GST-NR2E3/biotin-RetCOR TR-FRET, 1536-well; inhibition of corepressor binding, % at 4.78 µM; 0.12% of 320,000 active; AID 2300;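 active = percent inhibition above the cutoff of mean plus 3 SD of all tested compounds, set per screening campaign, cut at about 20% in these data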
Target sequence (Q9Y5X4 whole entry, looked up): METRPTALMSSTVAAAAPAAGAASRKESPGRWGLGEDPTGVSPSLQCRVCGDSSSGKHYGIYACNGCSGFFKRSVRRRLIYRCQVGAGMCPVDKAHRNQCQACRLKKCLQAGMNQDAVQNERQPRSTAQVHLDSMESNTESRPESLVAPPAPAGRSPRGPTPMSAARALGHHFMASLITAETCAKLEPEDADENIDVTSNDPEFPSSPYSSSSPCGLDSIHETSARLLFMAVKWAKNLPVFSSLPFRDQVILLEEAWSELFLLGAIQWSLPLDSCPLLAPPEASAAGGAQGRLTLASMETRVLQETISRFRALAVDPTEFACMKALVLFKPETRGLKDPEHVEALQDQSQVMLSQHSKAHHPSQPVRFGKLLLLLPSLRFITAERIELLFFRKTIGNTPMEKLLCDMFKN
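Test system – NR2E3–RetCOR corepressor complex · Quantity – NR2E3 fusion 1.35 nM · Buffer or medium – Tris pH 7.5 · Incubation – Compound–protein incubation for 5 h at 4 °C · Technique – TR-FRET, Eu(K)-anti-GST donor, streptavidin-D2 acceptor, ex 340, em 617/671 nm · Evaluation – percent inhibition of 671/617 nm emission ratio versus biotin and DMSO controls · Plate – 1536-well format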
NR2E3 ag-2: human photoreceptor-specific nuclear receptor agonism. inhibition of corepressor binding, % at 3.98 µM. AID 602229. 0.35% of 360,000 active. CHO-S Gal4-NCOR/VP16-NR2E3 two-hybrid, luciferase. Q9Y5X4;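 active = inhibition above the mean of all tested compounds plus 3 SD, cut at about 70% in these data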;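 also: higher means lower luciferase signal from less NR2E3 corepressor binding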
FGF22 binding: shifts melting point of recombinant human FGF22; Q9HCT0; recombinant FGF22 thermal shift, SYPRO orange fluorescence; percent of sucrose octasulfate shift, DMSO zero; 1.5% of 340,000 active; activity (Tm shift, normalised), % at 9.99 µM;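 active = mean Tm shift, scaled 0 neutral to 100 positive control, at about 1.3% or above, every replicate too, limit read from the data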
Target sequence (Q9HCT0 whole entry, looked up): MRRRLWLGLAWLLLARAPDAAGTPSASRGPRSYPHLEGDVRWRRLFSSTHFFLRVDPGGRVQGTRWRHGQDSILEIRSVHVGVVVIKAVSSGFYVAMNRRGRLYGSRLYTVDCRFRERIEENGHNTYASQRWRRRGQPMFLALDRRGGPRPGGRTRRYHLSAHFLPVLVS
697 NFkB inh: inhibitors of the PMA/ionomycin-induced NF-kB reporter in 697 B cells | AID 435022 | inhibition, % at 4 µM | 0.33% of 330,000 active | 697 B-cell NF-kB luciferase reporter, 16 h; in the data active = inhibition above about 35%
Jurkat NFkB inh: lowers PMA/ionomycin-induced NF-kB signal in Jurkat cells; inhibition, % at 4 µM; 0.53% of 330,000 active; PMA/ionomycin-induced NF-kB luciferase reporter, luminescence; AID 435003; in the data active = inhibition above about 50%
miR122 inh: miR-122 inhibition in Huh7 cells | Huh7 miR-122 Renilla luciferase sensor, 48 h; neutral wells = 0, positive control = 100 | activation (reporter increase), % at 12.5 µM | 0.3% of 340,000 active;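 active = mean replicate activation score at least 90 and every replicate individually at or above 90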;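 also: higher luciferase means less miR-122 activity so hits act as miR-122 inhibitors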
NR2E3 ag conf: confirmation of human NR2E3 agonists; inhibition, % at 3.98 µM; 51% of 2,300 active; shares compounds with NR2E3 ag-2; AID 624378; CHO-S mammalian two-hybrid NR2E3-NCOR, luciferase luminescence;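 active = average inhibition above a cutoff equal to the mean inhibition of all tested compounds plus one SD, cut at about 70% in these data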
GAL4-VP16 luc: counter-screen for NR2E3 agonists: GAL4-VP16 reporter inhibitors; shares compounds with NR2E3 ag-2; CHO-S GAL4-VP16 luciferase reporter, luminescence; inhibition, % at 3.98 µM; 29% of 2,300 active; AID 624379;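 active = mean inhibition above a cutoff equal to the average over all tested compounds plus one standard deviation, cut at about 70% in these data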;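 also: luciferase from a UAS reporter driven by GAL4-VP16 transactivation; higher means less reporter light so more repression of VP16 activity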
Numbers stand for hits.

What do the screens show for `O=c1cc(C(F)(F)F)[nH]c2ccc(OC(F)(F)F)cc12`?
NR2E3 ag-1: inactive; NR2E3 ag-2: 78.9; FGF22 binding: inactive; 697 NFkB inh: inactive; Jurkat NFkB inh: inactive; miR122 inh: inactive; NR2E3 ag conf: 99.7; GAL4-VP16 luc: 72.9

Results for COc1ccc(Nc2nc(N3CCOCC3)nc(N3CCOCC3)n2)cc1 ?
NR2E3 ag-2: inactive; FGF22 binding: inactive; 697 NFkB inh: inactive; Jurkat NFkB inh: inactive; miR122 inh: inactive

Results for C[C@@H]1CN([C@H](C)CO)C(=O)c2cc(C3=CCCCC3)cnc2O[C@H]1CN(C)C(=O)CN1CCOCC1 ?
FGF22 binding: inactive

How did O=C(N/N=C/c1ccc(O)cc1)c1ccc(COc2cc(Cl)ccc2Cl)o1 do in these assays?
NR2E3 ag-1: inactive; NR2E3 ag-2: inactive; 697 NFkB inh: inactive; Jurkat NFkB inh: inactive; miR122 inh: inactive; NR2E3 ag conf: inactive; GAL4-VP16 luc: inactive

How did COc1ccccc1CNC(=O)C[C@@H]1C[C@@H]2c3cc(NC(=O)C4CCOCC4)ccc3O[C@@H]2[C@H](CO)O1 do in these assays?
FGF22 binding: inactive; miR122 inh: inactive

How did Fc1ccc(NC(=S)NNc2ncc(C(F)(F)F)cc2Cl)c(F)c1 do in these assays?
NR2E3 ag-1: inactive; NR2E3 ag-2: 79.8; FGF22 binding: inactive; 697 NFkB inh: inactive; Jurkat NFkB inh: inactive; NR2E3 ag conf: inactive; GAL4-VP16 luc: inactive

How did C[C@H](CO)N1C[C@H](C)[C@H](CN(C)S(=O)(=O)c2cn(C)cn2)Oc2ccc(NC(=O)Cn3cnnn3)cc2C1=O do in these assays?
FGF22 binding: inactive; miR122 inh: inactive

Results for Cc1ccc(NC(=O)/C(=C\c2cccnc2)NC(=O)c2ccco2)cc1 ?
NR2E3 ag-1: inactive; NR2E3 ag-2: inactive; 697 NFkB inh: inactive; Jurkat NFkB inh: inactive; miR122 inh: inactive

How did CCn1c(SCC(=O)Nc2ccccc2OC)nc2ccccc2c1=O do in these assays?
NR2E3 ag-1: inactive; NR2E3 ag-2: inactive; 697 NFkB inh: inactive; Jurkat NFkB inh: inactive; miR122 inh: inactive

How did Oc1c(N=Nc2nn[nH]n2)ccc2ccccc12 do in these assays?
NR2E3 ag-2: inactive; FGF22 binding: inactive

How did COc1cccc(OCC(O)CN2CCC(CN3C(=O)c4cccc5cccc(c45)C3=O)CC2)c1 (centres undefined) do in these assays?
NR2E3 ag-1: inactive; NR2E3 ag-2: inactive; FGF22 binding: inactive; 697 NFkB inh: inactive; Jurkat NFkB inh: inactive

How did Cc1ccc(CNC(=O)COC(=O)CCCOc2ccc(Cl)cc2Cl)cc1 do in these assays?
NR2E3 ag-1: inactive; NR2E3 ag-2: inactive; FGF22 binding: inactive; 697 NFkB inh: inactive; Jurkat NFkB inh: inactive; miR122 inh: inactive

What do the screens show for `O=C(COC(=O)c1cnccn1)Nc1ccc(Cl)cn1`?
NR2E3 ag-1: inactive; NR2E3 ag-2: inactive; FGF22 binding: inactive; 697 NFkB inh: inactive; Jurkat NFkB inh: inactive

What do the screens show for `COc1ccc(S(=O)(=O)N(C)C[C@@H]2OCCCC[C@@H](C)Oc3ccc(NS(=O)(=O)c4cn(C)cn4)cc3C(=O)N([C@@H](C)CO)C[C@@H]2C)cc1`?
FGF22 binding: inactive; miR122 inh: inactive

How did Nc1nc2cc(Cl)ccc2cc1C(=O)NCCCc1ccccc1 do in these assays?
NR2E3 ag-2: 82.3; NR2E3 ag conf: 86.6; GAL4-VP16 luc: 78.0

Results for CCN(Cc1ccccc1)C(=O)CSc1ccccc1C(=O)O ?
NR2E3 ag-1: inactive; NR2E3 ag-2: inactive; FGF22 binding: inactive; 697 NFkB inh: inactive; Jurkat NFkB inh: inactive

What do the screens show for `Cc1cc(CNC(=O)c2cccc([N+](=O)[O-])c2C)c2ccccc2n1`?
NR2E3 ag-1: inactive; NR2E3 ag-2: inactive; FGF22 binding: inactive; 697 NFkB inh: inactive; Jurkat NFkB inh: inactive; miR122 inh: inactive; NR2E3 ag conf: 72.4; GAL4-VP16 luc: inactive

How did CC(=O)OC1c2ccccc2C(=O)N1Cc1ccccc1 (centres undefined) do in these assays?
NR2E3 ag-1: inactive; NR2E3 ag-2: 74.8; FGF22 binding: inactive; 697 NFkB inh: inactive; Jurkat NFkB inh: inactive; NR2E3 ag conf: inactive; GAL4-VP16 luc: inactive

Results for c1csc(CNc2ccc3c(c2)OCCO3)c1 ?
NR2E3 ag-1: inactive; NR2E3 ag-2: inactive; FGF22 binding: inactive; NR2E3 ag conf: inactive; GAL4-VP16 luc: inactive

How did CC(=O)c1ccc(S(=O)(=O)N2CCN(c3ccnc4cc(Cl)ccc34)CC2)cc1 do in these assays?
NR2E3 ag-2: inactive; FGF22 binding: inactive; miR122 inh: inactive; NR2E3 ag conf: inactive; GAL4-VP16 luc: inactive

What do the screens show for `COc1cccc2sc3cc(C#CC4(O)CCCCC4)ccc3c(=O)c12`?
NR2E3 ag-2: inactive; FGF22 binding: inactive; 697 NFkB inh: inactive; Jurkat NFkB inh: inactive; miR122 inh: inactive

Results for c1ccc(CCNc2nc(-c3ccccn3)nc3ccccc23)cc1 ?
NR2E3 ag-1: inactive; NR2E3 ag-2: 103; FGF22 binding: inactive; 697 NFkB inh: inactive; Jurkat NFkB inh: inactive; miR122 inh: inactive; NR2E3 ag conf: 100; GAL4-VP16 luc: 85

How did O=C(c1cccc(S(=O)(=O)N2CCN(c3ccc(F)cc3)CC2)c1)N1CCCCCCC1 do in these assays?
NR2E3 ag-1: inactive; NR2E3 ag-2: inactive; FGF22 binding: inactive; 697 NFkB inh: inactive; Jurkat NFkB inh: inactive; miR122 inh: inactive; NR2E3 ag conf: inactive; GAL4-VP16 luc: inactive

Results for O=C(Nc1ccccc1SC(=O)c1ccccc1)c1ccccc1 ?
NR2E3 ag-2: inactive; FGF22 binding: inactive; miR122 inh: inactive

What do the screens show for `COc1ccc2c3c(n(C)c2c1)[C@@H](CO)N(CC1CCCCC1)CC31CCN(Cc2nccs2)CC1`?
FGF22 binding: inactive

How did Cc1cccc(C)c1N1CCN(C(c2cc3ccccc3o2)c2nnnn2C(C)(C)C)CC1 (centres undefined) do in these assays?
NR2E3 ag-2: 75; NR2E3 ag conf: 84; GAL4-VP16 luc: inactive

How did Cc1ccc(-c2nc(CS(=O)(=O)CC(=O)N3CCCCCC3)c(C)o2)cc1 do in these assays?
NR2E3 ag-1: inactive; NR2E3 ag-2: inactive; FGF22 binding: inactive; 697 NFkB inh: inactive; Jurkat NFkB inh: inactive; miR122 inh: inactive; NR2E3 ag conf: inactive; GAL4-VP16 luc: inactive

What do the screens show for `COc1cccc(C(=O)Nc2ccc(C(=O)c3ccccc3)cc2)c1`?
NR2E3 ag-1: inactive; NR2E3 ag-2: inactive; FGF22 binding: inactive; 697 NFkB inh: inactive; Jurkat NFkB inh: inactive; miR122 inh: inactive

Screens from PubChem.
